We go through three compounds from ChEMBL document CHEMBL1149780, “Unsaturated fluoro-ketopyranosyl nucleosides: synthesis and biological evaluation of 3-fluoro-4-keto-beta-d-glucopyranosyl derivatives of N(4)-benzoyl cytosine and N(6)-benzoyl adenine” (Eur J Med Chem, 2008).

For assay [1], the system named is MCF7. Kind of assay: Tumor selectivity index, CC50 for human H4 cells to CC50 for human MCF7 cells. It is filed as functional.
For assay [2], the system named is H4. Kind of assay: Tumor selectivity index, CC50 for human H4 cells to CC50 for human melanoma cells. It is filed as functional.
The subject of assay [3] is H4. Kind of assay: Tumor selectivity index, CC50 for human H4 cells to CC50 for human Caco-2 cells. In kind it is functional.
Assay [4] in a line: Ratio of CC50 for Caco-2 cells to IC50 for rotavirus infected human Caco2 cells assessed as inhibition of infectivity following virus attachment.
The test system of assay [5] is Caco-2. Kind of assay: Cytotoxicity against human Caco-2 cells after 72 hrs. In kind it is functional. The note with it: Caco-2, 72 h. In a few lines: (§1)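 Caco-2, H4 (normal intestinal), MCF-7 and skin melanoma cells seeded at 6 × 10^6 cells per plate, given 3-fold serial dilutions (top 0.5 mg/mL; DMSO below 0.1%), 37 °C, 72 h.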
In assay [6] the test system is MCF7. Kind of assay: Cytotoxicity against human MCF7 cells after 72 hrs. Particulars: MCF7, 72 h. It is filed as functional. In a few lines:
as §1

Assay [7] deals with H4. The experiment in a line: Cytotoxicity against human H4 cells after 72 hrs. In kind it is functional. The note with it: H4, 72 h. In a few lines:
as §1

In assay [8] the test system is Rotavirus. The experiment in a line: Antiviral activity against gastrointestinal rotavirus in human Caco-2 cells assessed as inhibition of infectivity following virus attachment. It is filed as functional, organism-based. In a few lines:
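Caco-2 monolayers washed, exposed to rotavirus RF strain (1.5 TCID50/mL, 100 µL/well) for 1 h at 37 °C, 5% CO2; unbound virus washed off, then 3-fold serial compound dilutions added (top 0.5 mg/mL; DMSO below 0.1%).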

Assay [9] has as its system Caco-2. Kind of assay: Growth inhibition of human Caco-2 cells. It is filed as functional, cell-based. In a few lines:
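Colony-formation assay: Caco-2 seeded at 10 cells/well in DMEM-10% FBS, given 3-fold dilutions (top 0.5 mg/mL), incubated 10 days at 37 °C. Colonies counted; colony number in treated (n = 2) vs control wells (n = 24) as %; IC50 from concentration-effect curve.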

The nature of assay [10]: Cytotoxicity against human melanoma cells after 72 hrs. In kind it is functional. The note with it: Melanoma cell. In a few lines: as §1

By CC50 is commonly meant the concentration at which the toxic effect on the cells reaches its halfway point. Higher therefore signals lower toxicity to the cells. A word on the IC50: it is the concentration needed to halve the response being measured.

Take `O=c1[nH]cc(F)c(=O)[nH]1` [FLUOROURACIL]: the Ratio worked out at 5 in assay [1], 83.4 in assay [2] and 10 in assay [3].

For `Cc1cn([C@H]2C[C@H](N=[N+]=[N-])[C@@H](CO)O2)c(=O)[nH]c1=O` [ZIDOVUDINE], in assay [4], the “Ratio CC50/IC50” value is 2.5. The same compound registered a CC50 in assay [5] of 56.1 µM.

As to `O=C(Nc1ncnc2ncn([C@H]3C=C(F)C(=O)[C@@H](COC(c4ccccc4)(c4ccccc4)c4ccccc4)O3)c12)c1ccccc1`, the “Ratio CC50/IC50” value in [4] is given as 0.04. Moreover, the CC50 in [5] came out at 31.9 µM; in [6], 9.5 µM; in [7] it was 799 µM; in [10], 9.5 µM. The Ratio in assay [1] turned out to be 84.1; in assay [2], 84.1; in [3], 25. For the same compound, the figures for the IC50 in [8] and in [9] were 799 µM and 1.1 µM, respectively.
